The target in test [1] is T1, DNA topoisomerase 1 (Homo sapiens) (UniProt P11387).
T1 sequence (whole entry): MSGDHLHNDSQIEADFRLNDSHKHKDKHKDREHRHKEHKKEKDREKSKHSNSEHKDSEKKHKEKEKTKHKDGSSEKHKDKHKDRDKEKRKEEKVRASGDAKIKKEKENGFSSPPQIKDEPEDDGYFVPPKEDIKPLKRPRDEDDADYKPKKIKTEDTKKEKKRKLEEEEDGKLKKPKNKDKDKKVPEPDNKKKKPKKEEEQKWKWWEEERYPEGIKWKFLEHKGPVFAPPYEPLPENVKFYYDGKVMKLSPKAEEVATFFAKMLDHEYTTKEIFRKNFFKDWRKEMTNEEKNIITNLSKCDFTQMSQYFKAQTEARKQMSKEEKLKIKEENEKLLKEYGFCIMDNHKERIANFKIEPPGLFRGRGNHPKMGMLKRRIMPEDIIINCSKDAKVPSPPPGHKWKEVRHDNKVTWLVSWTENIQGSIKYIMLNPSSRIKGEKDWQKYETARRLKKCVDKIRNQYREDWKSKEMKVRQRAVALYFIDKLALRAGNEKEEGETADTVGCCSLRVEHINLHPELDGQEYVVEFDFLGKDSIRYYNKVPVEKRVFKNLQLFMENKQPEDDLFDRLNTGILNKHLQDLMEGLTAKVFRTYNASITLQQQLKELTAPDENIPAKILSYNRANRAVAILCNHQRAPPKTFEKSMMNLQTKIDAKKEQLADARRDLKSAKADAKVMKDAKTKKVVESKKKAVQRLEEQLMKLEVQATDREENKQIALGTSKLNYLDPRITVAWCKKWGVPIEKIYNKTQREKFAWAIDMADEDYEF
In words: Inhibition of topoisomerase 1 catalytic activity assessed as relaxation of supercoiled plasmid DNA at 100 uM after 30 mins by agarose gel electrophoresis. The method, boiled down:
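Compound at 100 µM final with topoisomerase I (2U), 37 °C 30 min. Stopped with 1% SDS, proteinase K digestion, 1% agarose TAE gel, ethidium bromide stain, imaging quantitation. Scored 0 to 3+ against camptothecin.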

Test [2] deals with DNA topoisomerase 2-alpha (Homo sapiens) (UniProt P11388). Description: Inhibition of topoisomerase 2 alpha catalytic activity assessed as decatenation of kinetoplast DNA at 100 uM after 15 mins by agarose gel electrophoresis.
A further test concerns CCRF-CEM. In words: Cytotoxicity against human CCRF-CEM cells assessed as cell growth at 10 uM. It is filed as functional. Particulars: read-out: Activity. The method, boiled down:
(§1)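 Single-dose screen at 10 µM against the 60 human cell line panel, run by the NCI Developmental Therapeutics Program and scored as cell growth.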

For the next test, the system named is HCT-116. Description: Cytotoxicity against human HCT116 cells assessed as cell growth at 10 uM. Particulars: read-out: Activity. It is filed as functional. Summed up: as §1
The next test relates to MDA-MB-435. Description: Cytotoxicity against human MDA-MB-435 cells assessed as cell growth at 10 uM. It is filed as functional. The conditions noted are these: read-out: Activity. The method, boiled down: as §1
In another test the test system is SK-MEL-28. In words: Cytotoxicity against human SK-MEL-28 cells assessed as cell growth at 10 uM. It counts as functional. Particulars: read-out: Activity. The method, boiled down: as §1
Another test deals with UACC-257. Description: Cytotoxicity against human UACC257 cells assessed as cell growth at 10 uM. The conditions noted are these: read-out: Activity. It is filed as functional.
Another test deals with NCI/ADR-RES. Description: Cytotoxicity against human NCI/ADR-RES cells assessed as cell growth at 10 uM. It is filed as functional. Particulars: read-out: Activity. The method, boiled down:
as §1

The next test concerns 786-0. In words: Cytotoxicity against human 786-0 cells assessed as cell growth at 10 uM. It counts as functional. The conditions noted are these: read-out: Activity. Summed up: as §1
For the next test, the system named is ACHN. In words: Cytotoxicity against human ACHN cells assessed as cell growth at 10 uM. It is filed as functional. The conditions noted are these: read-out: Activity. Summed up:
as §1

The test system of the next test is RXF 393. In words: Cytotoxicity against human […] cells assessed as cell growth at 10 uM. It is filed as functional. Particulars: read-out: Activity. Summed up:
as §1

Activity calls are given as the source filed them. The rule behind the calls is not given here.

DNA topoisomerase 2-alpha (Homo sapiens), sequence (P11388 whole entry): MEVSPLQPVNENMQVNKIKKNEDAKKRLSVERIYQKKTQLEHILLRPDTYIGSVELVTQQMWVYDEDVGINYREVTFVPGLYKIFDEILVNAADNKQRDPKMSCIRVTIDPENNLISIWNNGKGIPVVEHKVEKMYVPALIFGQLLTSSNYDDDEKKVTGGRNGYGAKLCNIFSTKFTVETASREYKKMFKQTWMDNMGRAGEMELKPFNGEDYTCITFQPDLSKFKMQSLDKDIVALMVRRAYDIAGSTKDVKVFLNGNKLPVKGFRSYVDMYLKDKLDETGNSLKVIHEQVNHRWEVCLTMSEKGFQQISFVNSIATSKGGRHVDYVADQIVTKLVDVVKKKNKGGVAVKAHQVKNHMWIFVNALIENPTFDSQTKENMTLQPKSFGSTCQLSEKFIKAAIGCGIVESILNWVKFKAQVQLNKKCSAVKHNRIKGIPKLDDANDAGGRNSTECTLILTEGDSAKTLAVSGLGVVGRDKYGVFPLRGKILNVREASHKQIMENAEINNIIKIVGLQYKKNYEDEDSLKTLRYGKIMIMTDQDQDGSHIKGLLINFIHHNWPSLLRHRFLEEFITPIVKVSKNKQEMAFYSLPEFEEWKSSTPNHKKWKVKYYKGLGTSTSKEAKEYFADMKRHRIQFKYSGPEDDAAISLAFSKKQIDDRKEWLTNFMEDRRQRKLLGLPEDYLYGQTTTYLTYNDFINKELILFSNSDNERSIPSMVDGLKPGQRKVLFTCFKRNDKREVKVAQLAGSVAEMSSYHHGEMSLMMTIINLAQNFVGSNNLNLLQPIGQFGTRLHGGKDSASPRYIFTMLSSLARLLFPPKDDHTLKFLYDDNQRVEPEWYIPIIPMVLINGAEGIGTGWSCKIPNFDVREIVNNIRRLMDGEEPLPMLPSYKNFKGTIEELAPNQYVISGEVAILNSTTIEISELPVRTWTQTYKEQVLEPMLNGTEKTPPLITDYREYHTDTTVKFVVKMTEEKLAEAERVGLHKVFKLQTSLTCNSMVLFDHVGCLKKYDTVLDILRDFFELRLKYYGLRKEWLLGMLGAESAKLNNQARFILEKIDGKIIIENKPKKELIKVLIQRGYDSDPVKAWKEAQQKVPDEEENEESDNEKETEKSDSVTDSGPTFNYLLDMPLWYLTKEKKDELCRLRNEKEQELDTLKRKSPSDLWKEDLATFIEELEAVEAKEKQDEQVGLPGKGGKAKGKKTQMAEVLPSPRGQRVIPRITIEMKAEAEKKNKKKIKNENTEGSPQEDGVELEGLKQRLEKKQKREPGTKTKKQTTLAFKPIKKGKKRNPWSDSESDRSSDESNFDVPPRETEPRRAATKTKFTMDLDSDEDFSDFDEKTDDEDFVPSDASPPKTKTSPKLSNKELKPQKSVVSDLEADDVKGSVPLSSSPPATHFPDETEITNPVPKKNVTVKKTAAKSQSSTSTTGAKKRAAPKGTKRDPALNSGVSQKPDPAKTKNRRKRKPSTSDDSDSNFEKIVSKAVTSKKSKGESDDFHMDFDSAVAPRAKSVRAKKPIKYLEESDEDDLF

On to `C=C(C)[C@@H]1CC[C@]2(C(O)=S)CC[C@]3(C)[C@H](CC[C@@H]4[C@@]5(C)CC[C@H](O)C(C)(C)[C@@H]5CC[C@]43C)[C@@H]12`, for which, in test [1], the inhibition entry was “inactive”. Moreover, the inhibition entry in test [2] is “Active”. Moreover, the growth at 10 µM in the test on CCRF-CEM was determined as 99.1%; in the test on HCT-116, 85.2%; in the test with MDA-MB-435, 91.3%; with SK-MEL-28 it was 141%; with UACC-257 it was 105%; in the test with NCI/ADR-RES it was 113%. Further, the growth at 10 µM in the test with 786-0 worked out at 93.8%; with ACHN it was 96.3%; in the test with RXF 393, 112%.

(Values after ChEMBL document CHEMBL1154235, “Rational design and semisynthesis of betulinic acid analogues as potent topoisomerase inhibitors” (J Nat Prod, 2009).)
